# Source: PubChem
# Runt-CBFb FRET = inhibitors of human RUNX1 Runt domain binding to CBFb; inhibition, % at 20 µM; hit rate 0.46% among 220,000; Cerulean-Runt/Venus-CBFb FRET ratio 530/480, 1 h;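 active = inhibition over about 50% at 20 µM in the single-dose screen, limit read from the data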;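 also: 0% = DMSO wells and 100% = excess unlabeled CBFb competitor control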
#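 System: Cerulean-labeled Runt domain protein | Quantity: 100 nM of each labeled protein | Schedule: 1 h compound exposure, room temperature | Detection: Fluorescence energy transfer, 422 nm excitation, 530/480 nm emission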
# Runt-SMMHC FRET = blocks binding of human RUNX1 Runt domain to CBFb-SMMHC; Q01196+Q13951; Cerulean-Runt/Venus-CBFb-SMMHC FRET ratio 530/480, 1 h; inhibition, % at 20 µM; hit rate 0.74% among 220,000; AID 1434;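 active = mean inhibition across duplicate retests at 20 µM reaching about 50%, limit read from the data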;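 also: 0% = DMSO wells and 100% = wells with excess untagged CBFb-SMMHC; inhibitors lower the FRET ratio by blocking Runt binding to CBFb-SMMHC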
# PHOSPHO1 inh = blocks human PHOSPHO1 phosphatase activity; Q8TCT1; recombinant PHOSPHO1, absorbance phosphatase assay; inhibition, % at 13.3 µM; hit rate 1.1% among 290,000; AID 1565; in the data active = inhibition above about 60%
# Efa HMGR inh = blocks class II HMG-CoA reductase of Enterococcus faecalis. inhibition, % at 10 µM. purified E. faecalis HMGR, NADPH absorbance 340 nm kinetic. hit rate 0.41% among 190,000;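 active = inhibition above a set limit, the median over all tested compounds plus 3 SD, cut at about 9.5% in these data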;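 also: enzyme runs in reverse so mevalonate oxidation gives rising NADPH absorbance; 0% = complete reaction with DMSO and 100% = background rate lacking mevalonate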
# RanGTP-Imp inh = inhibitors of RanGTP-importin-beta interaction, primary screen, biochemical, FRET, CFP-Ran, YFP-importin-beta, homogeneous; hit rate 1.1% among 300,000; inhibition, % (test concentration not listed); cell-free CFP-Ran/YFP-importin-beta FRET ratio;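 active = more than half of the replicate wells show a fall in the fluorescence ratio signal beyond about 16%, limit read from the data, passing the limit was not always enough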;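 also: 0% = DMSO wells and 100% = Ran loaded with GDP instead of GTP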
# Wee1 stabilizer = human Wee1 degradation inhibition, primary screen; P30291; HeLa Luc-Wee1K328M stability, luciferase luminescence; 100% = proteasome inhibitor MG132 effect; reporter increase, % at 5 µM; hit rate 1.2% among 220,000;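 active = activation above the mean of all tested compounds plus 3 SD, set per screening run, cut at about 8.8% in these data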;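 also: cells exposed to compound for 20 h before luminescence read; 0% = DMSO alone and 100% = MG132 at 30 µM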
# Numbers without * were called inactive; ? = inconclusive; . = no result shown. Compounds with a hit are over-represented: about 3.4% of the library has one in this group of screens.
SMILES,Runt-CBFb FRET,Runt-SMMHC FRET,PHOSPHO1 inh,Efa HMGR inh,RanGTP-Imp inh,Wee1 stabilizer
Cc1cccc(-n2nnnc2SCC(=O)c2cc(C)n(Cc3ccco3)c2C)c1,-2,0,76*,0,5,1
CCN(C(=O)CN1CCc2ccccc21)c1c(N)n(Cc2ccccc2)c(=O)[nH]c1=O,9,57*,-4,-4,6,-1
COc1ccc(C2C3=C(CC(C)(C)CC3=O)N(CC(=O)O)C3=C2C(=O)CC(C)(C)C3)cc1OC,.,.,47,.,0,.
Cc1cccc(C(=O)NC2CCN(C(=S)NCc3ccco3)CC2)c1,12,17,-22,-1,0,-1
CCn1cc(/C=C/C(=O)c2ccc(O)cc2)c(C)n1,0,-1,60*,4,-1,-1
C=CCn1c(SCC(=O)O)nnc1-c1ccc(C(C)(C)C)cc1,-1,1,94*,2,-2,-2
O=C1c2ccccc2C(=O)N1CCc1nc2ccccc2c(=O)n1CCCn1ccnc1,0,-2,6,0,25*,2
CC(C)OCCCn1c(-c2ccco2)nc2nc3ccccc3nc21,34,.,7,-5,?,-3
N#Cc1cc2c(=O)n3ccccc3nc2n(CC2CCCO2)c1=N (stereo unspecified),.,.,.,.,.,1
CCCc1nnc(NC(=O)Cn2cnc3ccccc3c2=O)s1,1,3,8,3,-2,-4
O=[N+]([O-])c1ccc(N2CCN(C(=S)Nc3ccc(F)cc3F)CC2)cc1,-1,-6,18,-4,-13,9.2*
O=C(O)c1nn(Cc2ncc(-c3cccc(Cl)c3)o2)c(=O)c2ccccc12,.,.,27,.,-3,.
C=CCn1c(SC(C)C#N)nc2sc(CC)cc2c1=O (stereo unspecified),-1,-3,-1,-5,-3,11*
O=C(CN1C(=O)NC2(CCCC2)C1=O)N1CCN(S(=O)(=O)c2ccc(Cl)c(C(F)(F)F)c2)CC1,.,.,.,.,-4,.
CN=C(c1ccc(C)cc1)n1c(=S)nc(-c2ccc(C)cc2)n(C)c1=S,34,16,-42,-1,3,0
COc1cccc(OC)c1-c1nn2c(-c3ccccc3Cl)nnc2s1,-1,-1,4,-3,2,-3
CCN(CC)C1=N/C(=C\c2ccc(OC)cc2)C(=O)N1c1ccccc1,2,9,-3,-4,-2,1
COc1cccc(CSc2nc3ccccc3[nH]2)c1,-1,4,-1,5,-3,9.0*
CC1CCN(c2cc(N)c(Cl)cc2[N+](=O)[O-])CC1,-3,-1,6,16*,-3,-2
CCN(CC)S(=O)(=O)c1ccc2nc(NC(=O)c3cccs3)sc2c1,-1,0,24,-3,-2,0
NC(=O)c1ccccc1N/C=C1\CCCCC1=O,0,2,-22,-5,4,4
COc1ccc(S(=O)(=O)N2CCC3(CC2)OCCN3S(=O)(=O)c2ccc(C)cc2)cc1OC,.,.,.,.,3,.
CCN(CC)S(=O)(=O)c1ccc(C(=O)OC2CCCCC2CN(C)C)cc1 (stereo unspecified),0,4,-1,-4,26*,-1
Cc1cc(=O)oc2cc(O)c(N=Nc3ccccc3)cc12,-3,-6,-14,.,-1,9.4*
COc1ccc2c(C#N)c3ccccn3c2c1,20,92*,30,0,0,0
CCCC1(C(=O)OC)NC(c2ccc(OC)cc2OC)C2C(=O)N(c3cccc(C(C)=O)c3)C(=O)C21 (stereo unspecified),.,.,.,.,0,.
Cc1ccc(CCNC(=O)CC(C)CC2=NS(=O)(=O)c3ccccc3N2)cc1 (stereo unspecified),.,.,13,.,-1,.
COc1cc(OC)c(OC)cc1/C=N/Nc1ncnc2c1[nH]c1ccccc12,20,75*,6,-1,?,0
